This is an account of results in ChEMBL document CHEMBL1157464, “1-[(3-Aryloxy-3-aryl)propyl]-1H-imidazoles, new imidazoles with potent activity against Candida albicans and dermatophytes. Synthesis, structure-activity relationship, and molecular modeling studies” (J Med Chem, 2008).

Molecules are shown by their SMILES. ≈ marks a conversion by molar mass, not a printed value.

As a reminder, the MFC is the smallest concentration meeting the test's criterion for killing the fungus. By MIC is commonly meant the least concentration at which growth counts as inhibited. A word on the MIC50: it is an inhibitory concentration at the 50% level, which refers to growth in some studies and to a panel of isolates in others. The term MIC90 denotes the lowest concentration that inhibits either 90% of growth or 90% of the strains tested, depending on the study.

The test system of test [1] is Arthrodermataceae. Description: Antifungal activity against dermatophytes at 28 degC after 48 to 96 hrs by broth microdilution test. For orientation: Broth dilution looks for growth in wells or tubes with falling amounts of substance.
For test [2], the system named is Arthrodermataceae. The experiment in a line: Antifungal activity against dermatophytes at 28 degC after 5 days by broth microdilution test. The settings on record: for MFC: Arthrodermataceae.
The test system of test [3] is Candida albicans. Description: Antifungal activity against Candida albicans ATCC 10261 at 35 degC after 48 to 96 hrs by broth microdilution test. The format is functional. The method in brief:
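Minimal fungicidal concentration for Candida. […] MFC is the lowest concentration allowing fewer than two colonies (99% killing).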

Test [4] concerns Candida parapsilosis. Description: Antifungal activity against Candida parapsilosis ATCC 22019 at 35 degC after 48 hrs by broth microdilution test. Type of test: functional. The method in brief:
(§1)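 Broth microdilution per NCCLS M27-A2. Stocks in 100% DMSO, diluted in RPMI 1640 with 0.165 M MOPS at pH 7.0; final range 0.25–128 µg/mL. Inoculum 1000–5000 cells/mL from SDA subcultures. […] C. parapsilosis ATCC22019 served as QC strain.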

Test [5] relates to Candida albicans. Description: Antifungal activity against Candida albicans ATCC 10261 at 35 degC after 48 hrs by broth microdilution test. The format is functional. The settings on record: for MIC50: read-out: MIC50. The method, boiled down:
as §1

The test system of test [6] is Arthrodermataceae. Description: Antifungal activity against dermatophytes at 28 degC after 7 days by broth microdilution test. The format is functional. The settings on record: 168 h. The method, boiled down:
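Ten clinical isolates (two M. canis, five M. gypseum, three T. mentagrophytes) tested by NCCLS M38-A broth microdilution in MOPS-buffered RPMI 1640, pH 7.0, over 0.25–128 µg/mL. Conidial/hyphal suspension from PDA slants (28 °C, 7 days) adjusted to 65–70% transmittance at OD530, then diluted 1:50.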

The mark [7] stands for this setting: Candida albicans, ATCC 10261, read-out: MFC.
Where [8] appears, read: Lodderomyces parapsilosis, ATCC 22019, 48 h, read-out: MFC.
Setting [9] is: Lodderomyces parapsilosis, ATCC 22019, 48 h, read-out: MIC.
[10] abbreviates: Candida albicans, ATCC 10261, 48 h, read-out: MIC.
[11] abbreviates: Candida albicans, ATCC 10261, 48 h.
Setting [12] is: Candida albicans, ATCC 10261, 48 h, read-out: MIC90.

For the compound `Clc1ccc(C(OCCn2ccnc2)c2ccccc2)c(Cl)c1.O=[N+]([O-])O` (stereo unspecified), the MFC50 in test [1] turned out to be 8 µg/mL; in test [3] it was 128 µg/mL. Further, the MFC90 was 8 µg/mL in test [2] and above 256 µg/mL in test [3]. Moreover, the MFC came out at 7.5 µg/mL in test [2], 158 µg/mL in test [3] (setting [7]) and 32 µg/mL in test [4] (setting [8]). In addition, the MIC came out at 16 µg/mL in test [4] (setting [9]), 46.1 µg/mL in test [5] (setting [10]) and 7 µg/mL in test [6]. Moreover, the results for the MIC50 in test [5] (setting [11]) and in test [6] were 32 µg/mL and 8 µg/mL, respectively. In addition, the MIC90 in test [5] (setting [12]) is 64 µg/mL; in test [6], 8 µg/mL.

`Cc1ccc(C(CCn2ccnc2)Oc2ccc(C)cc2C)cc1` (stereo unspecified): the MFC50 in test [3] amounted to 64 µg/mL (≈ 200 µM). The MFC90 in test [3] came to 64 µg/mL (≈ 200 µM). Also, the MFC in test [3] (setting [7]) is 62 µg/mL (≈ 193 µM); in test [4] (setting [8]) it was 32 µg/mL (≈ 99.9 µM). Besides, the MIC in test [4] (setting [9]) came to 8 µg/mL (≈ 25 µM); in test [5] (setting [10]) it was 46.5 µg/mL (≈ 145 µM). In addition, the MIC50 in test [5] (setting [11]) came to 32 µg/mL (≈ 99.9 µM). Also, the MIC90 in test [5] (setting [12]) came to 64 µg/mL (≈ 200 µM).

On to `Clc1ccc(C(OCCn2ccnc2)c2ccc(Cl)cc2Cl)cc1.O=[N+]([O-])O` (stereo unspecified), for which the MFC50 in test [3] was 128 µg/mL. In test [3], the MFC90 turned out to be 256 µg/mL. In addition, the minimal fungicidal concentration (MFC) worked out at 145 µg/mL in test [3] (setting [7]) and 32 µg/mL in test [4] (setting [8]). Moreover, the MIC in test [4] (setting [9]) is 16 µg/mL; in test [5] (setting [10]), 34.4 µg/mL. In test [5] (setting [11]), the MIC50 is 32 µg/mL. Moreover, in test [5] (setting [12]), the MIC90 came to 64 µg/mL.

For `Clc1ccc(C(CCn2ccnc2)OCc2ccc(Cl)cc2Cl)cc1` (stereo unspecified), the MFC50 in test [1] was 16 µg/mL (≈ 40.4 µM); in test [3], 64 µg/mL (≈ 162 µM). Also, the MFC90 in test [2] amounted to 16 µg/mL (≈ 40.4 µM); in test [3] it was 64 µg/mL (≈ 162 µM). In addition, the values for the MFC in test [2], in test [3] (setting [7]) and in test [4] (setting [8]) were 17.3 µg/mL (≈ 43.7 µM), 62 µg/mL (≈ 157 µM) and 32 µg/mL (≈ 80.9 µM), respectively. The MIC in test [4] (setting [9]) was found to be 4 µg/mL (≈ 10.1 µM); in test [5] (setting [10]) it was 60.2 µg/mL (≈ 152 µM); in test [6], 7 µg/mL (≈ 17.7 µM). The values for the MIC50 in test [5] (setting [11]) and in test [6] were 64 µg/mL (≈ 162 µM) and 8 µg/mL (≈ 20.2 µM), respectively. In addition, the MIC90 is 64 µg/mL (≈ 162 µM) in test [5] (setting [12]) and 8 µg/mL (≈ 20.2 µM) in test [6].

`Cc1ccc(OC(CCCCn2ccnc2)c2ccc(Cl)cc2)cc1` (stereo unspecified) gave an MFC50 in test [3] of 32 µg/mL (≈ 90.2 µM). The MFC90 in test [3] was found to be 32 µg/mL (≈ 90.2 µM). Moreover, the MFC worked out at 32 µg/mL (≈ 90.2 µM) in test [3] (setting [7]) and 8 µg/mL (≈ 22.5 µM) in test [4] (setting [8]). Moreover, the MIC in test [4] (setting [9]) amounted to 8 µg/mL (≈ 22.5 µM); in test [5] (setting [10]), 32 µg/mL (≈ 90.2 µM). In addition, in test [5] (setting [11]), the MIC50 was 32 µg/mL (≈ 90.2 µM). The MIC90 in test [5] (setting [12]) was 32 µg/mL (≈ 90.2 µM).

Compound `OC(CCn1ccnc1)(c1ccccc1)c1ccccc1` registered an MFC50 in test [3] of 128 µg/mL (≈ 460 µM). This compound also had an MFC90 in test [3] of 128 µg/mL (≈ 460 µM). Further, the MFC in test [3] (setting [7]) turned out to be 128 µg/mL (≈ 460 µM); in test [4] (setting [8]), 64 µg/mL (≈ 230 µM). Moreover, the MIC in test [4] (setting [9]) turned out to be 32 µg/mL (≈ 115 µM); in test [5] (setting [10]), 114 µg/mL (≈ 410 µM). Moreover, in test [5] (setting [11]), the MIC50 came out at 128 µg/mL (≈ 460 µM). Further, in test [5] (setting [12]), the MIC90 was determined as 128 µg/mL (≈ 460 µM).

`Cc1ccc(C(CCn2ccnc2)Oc2ccccc2)cc1` (stereo unspecified): the MFC50 in test [3] stood at 32 µg/mL (≈ 109 µM). This compound also had an MFC90 in test [3] of 64 µg/mL (≈ 219 µM). In addition, the MFC is 38.4 µg/mL (≈ 131 µM) in test [3] (setting [7]) and 32 µg/mL (≈ 109 µM) in test [4] (setting [8]). The MIC in test [4] (setting [9]) was 4 µg/mL (≈ 13.7 µM); in test [5] (setting [10]) it was 20.3 µg/mL (≈ 69.4 µM). Moreover, in test [5] (setting [11]), the MIC50 was determined as 16 µg/mL (≈ 54.7 µM). Besides, the MIC90 in test [5] (setting [12]) amounted to 32 µg/mL (≈ 109 µM).

As for `Cc1ccc(C(CCn2cncn2)Oc2ccc(Cl)cc2Cl)cc1` (stereo unspecified), the MFC50 was 32 µg/mL (≈ 88.3 µM) in test [1] and above 128 µg/mL in test [3]. Also, the MFC90 in test [2] and in test [3] was above 128 µg/mL each time. For the same compound, the MFC in test [2] was 122 µg/mL (≈ 336 µM); in test [3] (setting [7]), above 128 µg/mL; in test [4] (setting [8]), 64 µg/mL (≈ 177 µM). Besides, the MIC in test [4] (setting [9]) is 32 µg/mL (≈ 88.3 µM); in test [5] (setting [10]) it was above 128 µg/mL; in test [6], 17.6 µg/mL (≈ 48.6 µM). The figures for the MIC50 in test [5] (setting [11]) and in test [6] were above 128 µg/mL and 16 µg/mL (≈ 44.2 µM), respectively. Moreover, the results for the MIC90 in test [5] (setting [12]) and in test [6] were above 128 µg/mL and 32 µg/mL (≈ 88.3 µM), respectively.

With `CC(C)(C)c1ccc(OC(CCn2ccnc2)c2ccc(Cl)cc2)cc1` (stereo unspecified), the results for the MFC50 in test [1] and in test [3] were 16 µg/mL (≈ 43.4 µM) and 64 µg/mL (≈ 173 µM), respectively. Besides, the MFC90 in test [2] came out at 32 µg/mL (≈ 86.7 µM); in test [3], 64 µg/mL (≈ 173 µM). Further, the MFC was 26 µg/mL (≈ 70.5 µM) in test [2], 64 µg/mL (≈ 173 µM) in test [3] (setting [7]) and 4 µg/mL (≈ 10.8 µM) in test [4] (setting [8]). The MIC in test [4] (setting [9]) was 2 µg/mL (≈ 5.42 µM); in test [5] (setting [10]), 57.1 µg/mL (≈ 155 µM); in test [6] it was 9.2 µg/mL (≈ 24.9 µM). The MIC50 came out at 64 µg/mL (≈ 173 µM) in test [5] (setting [11]) and 8 µg/mL (≈ 21.7 µM) in test [6]. Moreover, the MIC90 in test [5] (setting [12]) is 64 µg/mL (≈ 173 µM); in test [6], 16 µg/mL (≈ 43.4 µM).

In test [3], `Cc1ccc(OC(CCn2ccnc2)c2ccccc2)cc1` (single isomer, unassigned; (+)) showed an MFC of 14.9 µg/mL (≈ 51 µM). In test [4], this compound displayed a minimal fungicidal concentration (MFC) of 8 µg/mL (≈ 27.4 µM) and an MIC of 1 µg/mL (≈ 3.42 µM). In test [5], the MIC stood at 6.5 µg/mL (≈ 22.2 µM) and the MIC90 came out at 8 µg/mL (≈ 27.4 µM).
